Assay results published in ChEMBL document CHEMBL3124866, “Small molecular antibacterial peptoid mimics: the simpler the better!” (J Med Chem, 2014).
≈ marks a conversion by molar mass, not a printed value. Calls of active or inactive are those of the source. No cut-off for these calls is given here. Residues, ends and D or L forms follow the SMILES beside them.

Tests used:
Staphylococcus aureus [1] = assay: Antibacterial activity against drug-sensitive Staphylococcus aureus MTCC 737 assessed as change in cell membrane morphology at 10 X MIC after 1.5 hrs by SYTO and propidium iodide staining-based fluorescence microscopic analysis; assay type: functional, organism-based
Outline: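 Suspension at 10^9 cells/mL was treated at 10× MIC for 1.5 h, beside an untreated control. Cells were pelleted, resuspended in PBS and mixed with a probe mix of 3.0 µM SYTO 9 and 15.0 µM PI. After 15 min in the dark, cells were examined by fluorescence microscopy.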

[2] = Therapeutic index, ratio of HC50 for human erythrocytes to MIC for drug-sensitive Pseudomonas aeruginosa ATCC 4676; settings: read-out: TI
Staphylococcus aureus [3] = assay: Antibacterial activity against drug-sensitive Staphylococcus aureus MTCC 737 assessed as formation of blebs and holes at 10 X MIC after 2 hrs by field-emission scanning electron microscopic analysis; assay type: functional, organism-based
Outline: (§1)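 Cells grown 6 h (E. coli in LB, S. aureus in yeast-dextrose broth) were resuspended at 10^6 cells/mL in nutrient media pH 7.4. They were treated at 10× MIC at 37 °C for 2 h with 250 rpm shaking, beside an untreated control. Cells were pelleted, dehydrated through a 30–100% ethanol series and dried on silicon wafer. S. aureus was sputter-coated; E. coli was imaged uncoated by FESEM.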

Escherichia coli [4] = assay: Antibacterial activity against drug-sensitive Escherichia coli MTCC 443 assessed as disruption of cell membrane at 10 X MIC after 2 hrs by field-emission scanning electron microscopic analysis; assay type: functional, organism-based; outline: as §1
Staphylococcus aureus [5] = assay: Antibacterial activity against drug-sensitive Staphylococcus aureus MTCC 737 assessed as inner cytoplasmic membrane permeabilization at MIC measured up to 10 mins by propidium iodide staining-based fluorescence assay; assay type: functional, organism-based
Outline: (§2)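 Mid-log S. aureus were harvested, washed and resuspended in 5 mM HEPES/5 mM glucose pH 7.2 containing 15 µM propidium iodide. Compound was added and PI uptake followed as fluorescence increase (ex 535 nm, em 617 nm) for 10 min.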

[6] = Stability of the compound assessed as trypsin (unknown origin)-mediated drug degradation at 1 mg/ml up to 24 hrs by LC-MS analysis; assay type: ADME; settings: human
Outline: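 Compound at 1 mg/mL (solution before mixing) was incubated with trypsin in 0.1 M NH4HCO3 at 37 °C. Aliquots were taken from 0 min to 24 h, diluted with water and analyzed by LC-MS for new products and total ion current. A no-trypsin control was sampled at 0 and 24 h.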

Pseudomonas aeruginosa [7] = assay: Antibacterial activity against drug-sensitive Pseudomonas aeruginosa ATCC 4676 after 24 hrs by broth microdilution assay; assay type: functional; settings: ATCC 4676, 24 h
Outline: (§3)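 Bacteria grown 6 h to ~10^9 cfu/mL and diluted to 10^5 cfu/mL in nutrient media. Growth media were LB (E. coli), yeast-dextrose broth (S. aureus, P. aeruginosa) and BHI (E. faecium). Compound was serially diluted in water and added 1:3 to bacteria, then incubated 37 °C for 24 h with OD600 read-out. Triplicate ODs were sigmoid-fitted; MIC was taken where OD matched the no-bacteria control. At least two independent experiments.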

Staphylococcus aureus [8] = assay: Antibacterial activity against methicillin-resistant Staphylococcus aureus ATCC 33591 after 24 hrs by broth microdilution assay; assay type: functional; settings: ATCC 33591, 24 h
Outline: (§4)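 MIC by broth microdilution. Cultures were grown 6 h to ~10^9 cfu/mL, then diluted to 10^5 cfu/mL. Media: yeast-dextrose broth for MRSA, BHI for VRE, and beef extract/peptone nutrient broth for K. pneumoniae. Compounds were serially diluted in water, 50 µL added to 150 µL cells, and incubated 24 h at 37 °C. OD600 triplicates were sigmoid-fitted; MIC is the point where OD equals the no-bacteria control. Mean ± SEM of ≥2 experiments.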

Klebsiella pneumoniae = assay: Antibacterial activity against beta-lactam-resistant Klebsiella pneumoniae ATCC 700603 after 24 hrs by broth microdilution assay; assay type: functional; settings: ATCC 700603, 24 h; outline: as §4
Staphylococcus aureus [9] = assay: Bactericidal activity against drug-sensitive Staphylococcus aureus MTCC 737 at 2 X MIC after 24 hrs by time-kill assay; assay type: functional, organism-based
Outline: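 S. aureus at ~1.8×10^6 CFU/mL in fresh media was exposed at MIC and 2× MIC. Samples were taken at 0, 1, 2, 3, 6 and 24 h and serially diluted 10-fold in 0.9% saline. They were plated on yeast-dextrose agar at 37 °C overnight, and colonies were counted as log10 CFU/mL.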

Escherichia coli [10] = assay: Antibacterial activity against drug-sensitive Escherichia coli MTCC 443 assessed as merging of dead bacteria with each other at 10 X MIC after 2 hrs by field-emission scanning electron microscopic analysis; assay type: functional, organism-based; outline: as §1
Staphylococcus aureus [11] = assay: Antibacterial activity against drug-sensitive Staphylococcus aureus MTCC 737 preincubated for 3 hrs in 50% human plasma measured after 24 hrs by broth microdilution assay; assay type: functional; settings: MTCC 737, Plasma
Outline: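 Plasma was separated by centrifuging fresh human blood. Compound at 1600 µg/mL in 50% plasma was preincubated at 37 °C for 0, 3 or 6 h. Two-fold dilutions were added 1:3 to S. aureus at 10^5 cfu/mL and incubated 37 °C for 24 h. MIC was read by OD as in the broth assay.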

Staphylococcus aureus [12] = assay: Antibacterial activity against drug-sensitive Staphylococcus aureus MTCC 737 assessed as cytoplasmic membrane depolarization at MIC measured up to 12 mins by DiSC3(5) dye-based fluorimetric analysis; assay type: functional, organism-based
Outline: (§5)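 Mid-log cells were washed and resuspended at 10^8 cfu/mL in 5 mM glucose, 5 mM HEPES and 100 mM KCl (1:1:1). They were loaded with 2 µM DiSC3(5) for 10 min (S. aureus) or 20 min (P. aeruginosa, E. coli), then stabilized 2 min at room temperature. Compound was added and depolarization read as fluorescence increase (ex 622 nm, em 670 nm) over 10 min.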

[13] = Retention time of the compound by HPLC analysis; assay type: physicochemical
Escherichia coli [14] = assay: Antibacterial activity against drug-sensitive Escherichia coli MTCC 443 after 24 hrs by broth microdilution assay; assay type: functional; settings: MTCC 443, 24 h; outline: as §3
Escherichia coli [15] = assay: Antibacterial activity against drug-sensitive Escherichia coli MTCC 443 at MIC measured […] by DiSC3(5) dye-based fluorimetric analysis; assay type: functional, organism-based; outline: as §5
Escherichia coli [16] = assay: Antibacterial activity against drug-sensitive Escherichia coli MTCC 443 assessed as outer cytoplasmic membrane permeabilization at MIC measured up to 10 mins by N-phenylnaphthylamine dye-based fluorescence assay; assay type: functional, organism-based
Outline: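 Mid-log E. coli (6 h, 10^8 cells/mL) were washed and resuspended in 5 mM glucose/5 mM HEPES pH 7.2 with 10 µM NPN. Compound was added in water. Outer membrane uptake of NPN was followed as fluorescence increase (ex 350 nm, em 420 nm) for 10 min.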

[17] = Hemolytic activity in human erythrocytes after 1 hr by spectrophotometric analysis; assay type: ADME, cell-based, Erythrocyte
Outline: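 Heparinized fresh human erythrocytes at 5 vol% in PBS pH 7.4 were mixed 3:1 with serially diluted compound and held 1 h at 37 °C. Plates were centrifuged and supernatant A540 read. Hemolysis was scaled between an untreated control and a Triton X-100 (100% lysis) control. HC50 is the mean of at least two independent triplicate experiments.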

Staphylococcus aureus [18] = assay: Antibacterial activity against drug-sensitive Staphylococcus aureus MTCC 737 after 24 hrs by broth microdilution assay; assay type: functional; settings: MTCC 737, 24 h; outline: as §3
Enterococcus faecium [19] = assay: Antibacterial activity against drug-sensitive Enterococcus faecium ATCC 19634 after 24 hrs by broth microdilution assay; assay type: functional; settings: ATCC 19634, 24 h; outline: as §3
Enterococcus faecium [20] = assay: Antibacterial activity against vancomycin-resistant Enterococcus faecium ATCC 51559 after 24 hrs by broth microdilution assay; assay type: functional; settings: ATCC 51559, 24 h; outline: as §4
Staphylococcus aureus [21] = assay: Antibacterial activity against drug-sensitive Staphylococcus aureus MTCC 737 assessed as cytoplasmic membrane depolarization at MIC to 4 X MIC measured […] by DiSC3(5) dye-based fluorimetric analysis; assay type: functional, organism-based; outline: as §5
Staphylococcus aureus [22] = assay: Bactericidal activity against methicillin-resistant Staphylococcus aureus ATCC 33591 at 3 X MIC after 6 hrs by time-kill assay; assay type: functional, organism-based
Outline: (§6)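 Time-kill: MRSA (~1.8×10^6 CFU/mL in fresh media) exposed at 37 °C to compound at 1×, 3× or 6× MIC. Aliquots taken at 0, 1, 2, 3, 6 and 24 h, 10-fold serially diluted in 0.9% saline, plated on yeast-dextrose agar, incubated overnight at 37 °C. Colonies counted, expressed as log10 CFU/mL.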

Pseudomonas aeruginosa [23] = assay: Antibacterial activity against drug-sensitive Pseudomonas aeruginosa ATCC 4676 at MIC to 2 X MIC measured […] by DiSC3(5) dye-based fluorimetric analysis; assay type: functional, organism-based; outline: as §5
Staphylococcus aureus [24] = assay: Antibacterial activity against drug-sensitive Staphylococcus aureus MTCC 737 assessed as inner cytoplasmic membrane permeabilization at 2 X MIC to 4 X MIC measured up to 10 mins by propidium iodide staining-based fluorescence assay; assay type: functional, organism-based; outline: as §2
Staphylococcus aureus [25] = assay: Bactericidal activity against methicillin-resistant Staphylococcus aureus ATCC 33591 at 6 X MIC after 1 hr by time-kill assay; assay type: functional; outline: as §6
Escherichia coli [26] = assay: Ratio of MSI-78 MIC to compound MIC for Escherichia coli; assay type: functional
Staphylococcus aureus [27] = assay: Antibacterial activity against Staphylococcus aureus ATCC 29213 after 24 hrs by broth microdilution assay; assay type: functional; settings: ATCC 29213, 24 h
Escherichia coli [28] = assay: Antibacterial activity against Escherichia coli ATCC 25922 after 24 hrs by broth microdilution assay; assay type: functional; settings: ATCC 25922, 24 h
Pseudomonas aeruginosa [29] = assay: Antibacterial activity against Pseudomonas aeruginosa ATCC 27853 after 24 hrs by broth microdilution assay; assay type: functional; settings: ATCC 27853, 24 h
Enterococcus faecium [30] = assay: Antibacterial activity against Enterococcus faecium ATCC 29212 after 24 hrs by broth microdilution assay; settings: ATCC 29212, 24 h

Structure (SMILES) | Activity (Staphylococcus aureus [1]) | selectivity ratio [2] | Activity (Staphylococcus aureus [3]) | Activity (Escherichia coli [4]) | MIC (Pseudomonas aeruginosa [7]) [mg/L] | MIC (Staphylococcus aureus [8]) [mg/L] | MIC (Klebsiella pneumoniae) [mg/L] | Activity (Escherichia coli [10]) | Retention_time [13] [min] | MIC (Escherichia coli [14]) [mg/L] | HC50 at 1 h [17] [µg/mL] | MIC (Staphylococcus aureus [18]) [mg/L] | MIC (Enterococcus faecium [19]) [mg/L] | MIC (Enterococcus faecium [20]) [mg/L] | other results
CCCCCCN(Cc1cccc2ccccc12)C(=O)[C@@H](N)CCCCN.O=C(O)C(F)(F)F.O=C(O)C(F)(F)F | Active | 50 | Active | Active | 11 | 65 | 100 | Active | 11.8 | 25 | 508 | 20 | 34 | 54 | Activity (Staphylococcus aureus [5]): Active; Stability [6]: Stable; Activity (Staphylococcus aureus [9]): Active; MIC (Staphylococcus aureus [11]): 30 mg/L; Activity (Staphylococcus aureus [12]): Active; Activity (Escherichia coli [15]): Active; Activity (Escherichia coli [16]): Active
CCCCCCN(Cc1c2ccccc2c(Cl)c2ccccc12)C(=O)[C@@H](N)CCCCN.O=C(O)C(F)(F)F.O=C(O)C(F)(F)F | Active | 50 | Active | Active | 1.6 | 2.8 | 16 | Active | 13.6 | 3.5 | 82 | 2.4 | 3.3 | 5.2 | Activity (Staphylococcus aureus [21]): Active; Activity (Staphylococcus aureus [22]): Active; Activity (Pseudomonas aeruginosa [23]): Active; Activity (Staphylococcus aureus [24]): Active; log10CFU/ml (Staphylococcus aureus [25]): 6; Ratio (Escherichia coli [26]): 5
CC[C@H](C)[C@H](NC(=O)CN)C(=O)NCC(=O)N[C@@H](CCCCN)C(=O)N[C@@H](Cc1ccccc1)C(=O)N[C@@H](CC(C)C)C(=O)N[C@@H](CCCCN)C(=O)N[C@@H](CCCCN)C(=O)N[C@@H](C)C(=O)N[C@@H](CCCCN)C(=O)N[C@@H](CCCCN)C(=O)N[C@@H](Cc1ccccc1)C(=O)NCC(=O)N[C@@H](CCCCN)C(=O)N[C@@H](C)C(=O)N[C@@H](Cc1ccccc1)C(=O)N[C@H](C(=O)N[C@@H](CCCCN)C(=O)N[C@H](C(=O)N[C@@H](CC(C)C)C(=O)N[C@@H](CCCCN)C(=O)N[C@@H](CCCCN)C(N)=O)[C@@H](C)CC)C(C)C [PEXIGANAN] (H-GIGKFLKKAKKFGKAFVKILKK-NH2) |  |  |  |  |  | 16 (≈ 6.46 µM) | 8 (≈ 3.23 µM) |  |  |  |  |  |  | 8 (≈ 3.23 µM) | MIC (Staphylococcus aureus [27]): 8 mg/L (≈ 3.23 µM); MIC (Escherichia coli [28]): 16 mg/L (≈ 6.46 µM); MIC (Pseudomonas aeruginosa [29]): 8 mg/L (≈ 3.23 µM); MIC (Enterococcus faecium [30]): 64 mg/L (≈ 25.8 µM)
